Source: ChEMBL document CHEMBL1921730, “The anti-malarial activity of bivalent imidazolium salts” (Bioorg Med Chem, 2011)
Activity calls are given as the source filed them. The rule behind the calls is not given here.

Key:
Plasmodium falciparum [1] = test: Antiplasmodial activity against Plasmodium falciparum assessed as inhibition of parasite LDH activity after 72 hrs; assay type: functional, organism-based
Summary of the method: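 P. falciparum ItG grown in O+ human erythrocytes in RPMI-1640 with 10% human serum and 50 µM hypoxanthine. DMSO stocks (10 mg/mL) diluted two-fold serially; culture at 2% hematocrit and 2% parasitemia incubated 72 h at 37 °C under 95% N₂/3% CO₂/2% O₂. pLDH assay read at 595 nm after 1 h; IC50 by non-linear regression, mean ± SEM, n = 4; chloroquine positive control.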

CHO = test: Cytotoxicity against CHO cells after 48 hrs by MTT assay; assay type: cell-based; conditions: Cricetulus griseus
Summary of the method: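 CHO cells grown in RPMI-1640 with 10% fetal calf serum, 25 mM HEPES and gentamicin, to 50% confluency, then given two-fold gradients from 10 mg/mL DMSO stocks; DMSO-only control. After 48 h, MTT (10 mg/mL) was added for 30 min, then DMSO; absorbance read at 650 nm. IC50 by non-linear regression of sigmoidal dose-response curves; four determinations, mean ± SEM.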

[2] = Ratio of IC50 for CHO cells to IC50 for Plasmodium falciparum
Plasmodium falciparum [3] = test: Antiplasmodial activity against Plasmodium falciparum assessed as inhibition of merozoite invasion of RBCs at 20 uM after 48 hrs by SYBR green 1 fluorescence-based flow cytometry; assay type: functional, organism-based
Summary of the method: (§1)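 Sorbitol-synchronized ring-stage P. falciparum set to 5% parasitemia and 0.5% hematocrit, then treated for 48 h. An equal volume of RPMI-1640 with 0.2 µL/mL stock SYBR-Green was added for 1 h in the dark before flow cytometry (~200,000 events). Quadrant counts of parasitized, non-parasitized and small DNA-containing events were taken relative to total erythrocytes.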

Plasmodium falciparum [4] = test: Antiplasmodial activity against Plasmodium falciparum assessed as inhibition of parasite adherence to RBCs at 20 uM after 48 hrs by microscopic analysis; assay type: functional, organism-based
Plasmodium berghei [5] = test: Antiplasmodial activity against Plasmodium berghei […] by SYBR green 1 assay; assay type: functional, organism-based
Summary of the method: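 P. berghei blood from an infected mouse (5% parasitemia) obtained by cardiac puncture and washed 3 times in RPMI. Plated at 2% hematocrit in a two-fold compound gradient. Wells agitated at 24 h to release merozoites, then incubated a further 24 h. SYBR-Green I fluorescence read-out; IC50 from four independent determinations, mean ± SEM.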

Plasmodium berghei [6] = test: Antiplasmodial activity against Plasmodium berghei infected in BALB/c mouse assessed as delay in onset of parasitemia at 60 ug/day infused once daily for 3 days by Giemsa staining relative to control; assay type: functional, organism-based
Summary of the method: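 Female Balb/c mice, 6–8 weeks old, infected with 10⁶ P. berghei on Day 0 and followed by Giemsa-stained blood films until parasites appeared. Then infused once daily for three days with 0.5 mL RPMI-1640 or compound in RPMI-1640; vehicle control 1% (v/v) DMSO in RPMI-1640; chloroquine 15 mg/kg/day as positive control. Parasitemia by Giemsa films; five mice per group.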

Plasmodium falciparum [7] = test: Antiplasmodial activity against Plasmodium falciparum 3D7 assessed as reduction in parasitemia measured between day 1 and day 2 relative to control; assay type: functional, organism-based
Summary of the method: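 P. falciparum 3D7 cultures synchronized at mature stage on Percoll one day before the start. Set to 1% hematocrit and 2% parasitemia, treated with 40 nM or 83 nM compound, and sampled every 24 h for 4 days. Parasitemia counted on Giemsa-stained smears. Controls: uninfected RBCs, untreated cultures, sulfated β-cyclodextrin sodium salt and chloroquine.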

Plasmodium falciparum [8] = test: Antiplasmodial activity against Plasmodium falciparum assessed as inhibition of merozoite invasion of RBCs at 0.2 mg/ml after 48 hrs by SYBR green 1 fluorescence-based flow cytometry; assay type: functional, organism-based; summary of the method: as §1

Row | Structure (SMILES) | IC50 (Plasmodium falciparum [1]) [µM] | IC50 (CHO) [µM] | Ratio IC50 [2] | also measured
1 | O=[N+]([O-])c1ccc(C[n+]2ccn(-c3ccc(-c4ccc(-n5cc[n+](Cc6ccc([N+](=O)[O-])cc6)c5)cc4)cc3)c2)cc1.[Br-].[Br-] | 0.023 | 14 | 609 | –
2 | Cl.Cl.c1cn(CCCCCCCCn2ccnc2)cn1 | 6 | 140 | 23 | –
3 | Cl.Cl.c1cn(CCCCCCCCCCn2ccnc2)cn1 | 9.2 | 15 | 1.6 | –
4 | Cl.Cl.c1cn(CCCCCCn2ccnc2)cn1 | 90 | 899 | 10 | –
5 | O=C(Cn1cc[n+](CC(=O)c2ccc(Cl)cc2)c1)c1ccc(Cl)cc1 | – | – | – | inhibition (Plasmodium falciparum [3]): inactive; IC50 (Plasmodium berghei [5]): 4.2 µM; inhibition (Plasmodium falciparum [4]): Active
6 | C[n+]1cn(-c2ccc(-c3ccc(-n4c[n+](C)c5ccccc54)cc3)cc2)c2ccccc21.[I-].[I-] | 0.07 | 98 | 1400 | –
7 | C[n+]1ccn(Cc2ccc(-c3ccc(Cn4cc[n+](C)c4)cc3)cc2)c1.[I-].[I-] | 0.18 | – | 694 | –
8 | C[n+]1ccn(-c2ccc(-n3cc[n+](C)c3)cc2)c1.[I-].[I-] | 11.2 | – | 28 | –
9 | Cl.Cl.c1ncn(CCCCCCCCCCCCn2cncn2)n1 | 19 | 11.7 | 0.6 | –
10 | c1cn(-c2ccc(-n3ccnc3)cc2)cn1 | 93 | 1110 | 12 | –
11 | c1cn(Cc2ccc(-c3ccc(Cn4ccnc4)cc3)cc2)cn1 | 1.7 | 65 | 38 | –
12 | Cl.Cl.c1cn(CCCOc2ccc(OCCCn3ccnc3)cc2)cn1 | 4.9 | 50 | 10 | –
13 | O=S(=O)(O)OC[C@H]1O[C@@H]2O[C@H]3[C@H](O)[C@@H](O)[C@@H](O[C@H]4[C@H](O)[C@@H](O)[C@@H](O[C@H]5[C@H](O)[C@@H](O)[C@@H](O[C@H]6[C@H](O)[C@@H](O)[C@@H](O[C@H]7[C@H](O)[C@@H](O)[C@@H](O[C@H]8[C@H](O)[C@@H](O)[C@@H](O[C@H]1[C@H](O)[C@H]2O)O[C@@H]8COS(=O)(=O)O)O[C@@H]7COS(=O)(=O)O)O[C@@H]6COS(=O)(=O)O)O[C@@H]5COS(=O)(=O)O)O[C@@H]4COS(=O)(=O)O)O[C@@H]3COS(=O)(=O)O | – | – | – | Activity (Plasmodium falciparum [7]): Active; inhibition (Plasmodium falciparum [8]): Active
14 | C[n+]1ccn(-c2ccc(-c3ccc(-n4cc[n+](C)c4)cc3)cc2)c1.[I-].[I-] | 0.009 | 9 | 1000 | –
15 | [Br-].[Br-].c1ccc(C[n+]2ccn(-c3ccc(-c4ccc(-n5cc[n+](Cc6ccccc6)c5)cc4)cc3)c2)cc1 | 0.022 | 12.1 | 550 | –
16 | C[n+]1ccn(CCCOc2ccc(OCCCn3cc[n+](C)c3)cc2)c1.[I-].[I-] | 0.045 | – | 2511 | IC50 (Plasmodium berghei [5]): 0.046 µM
17 | c1cn(-c2ccc(-c3ccc(-n4ccnc4)cc3)cc2)cn1 | 3.1 | 27 | 9 | –
18 | c1cn(CCCCCCCCCCCCCCCCCCCCn2ccnc2)cn1 | 2.5 | 8 | 3.2 | –
19 | Cl.Cl.c1cn(CCCCn2ccnc2)cn1 | 1070 | 1900 | 1.8 | –

The next lines start with results.

Row | IC50 (Plasmodium falciparum [1]) [µM] | Structure (SMILES) | IC50 (CHO) [µM] | Ratio IC50 [2] | also measured
20 | 4.1 | Cl.Cl.c1cn(CCCCCCCCCCCCn2ccnc2)cn1 | 1.4 | 0.3 | –
21 | 0.002 | C[n+]1ccn(CCCCCCCCCCCCCCCn2cc[n+](C)c2)c1.[I-].[I-] | 1.2 | 600 | –
22 | 0.006 | C[n+]1ccn(CCCCCCCCCCCCn2cc[n+](C)c2)c1.[I-].[I-] | 26 | 4333 | inhibition (Plasmodium falciparum [3]): inactive; inhibition (Plasmodium falciparum [4]): Active
23 | 0.082 | C[n+]1ccn(CCCCCCCCCCn2cc[n+](C)c2)c1.[I-].[I-] | 57 | 695 | –
24 | 1.6 | Cl.Cl.c1cn(CCCCCCCCCCCCCCn2ccnc2)cn1 | 4.4 | 2.8 | –
25 | 1.9 | c1cn(CCCCCCCCCCCn2ccnc2)cn1 | 20 | 11 | –
26 | 0.0032 | C[n+]1ccn(CCCCCCCCCCCCCCn2cc[n+](C)c2)c1.[I-].[I-] | 11 | 3438 | –
27 | 0.0061 | C[n+]1ccn(CCCCCCCCCCCn2cc[n+](C)c2)c1.[I-].[I-] | 42 | 6885 | IC50 (Plasmodium berghei [5]): 0.05 µM
28 | 0.0009 | C[n+]1ccn(CCCCCCCCCCCCCCCCCCn2cc[n+](C)c2)c1.[I-].[I-] | 1.4 | 1556 | –
29 | 0.4 | c1cn(CCCCCCCCCCCCCCCCCCn2ccnc2)cn1 | 1.2 | 3 | –
30 | 67 | C[n+]1ccn(CCCCn2cc[n+](C)c2)c1.[I-].[I-] | – | 1.8 | –
31 | 0.012 | CC[n+]1ccn(CCCCCCCCCCCCn2cc[n+](CC)c2)c1.[I-].[I-] | 34 | 2833 | IC50 (Plasmodium berghei [5]): 0.12 µM
32 | 0.007 | C[n+]1ccn(CCCCCCCCCCCCCn2cc[n+](C)c2)c1.[I-].[I-] | 51 | 7286 | Activity (Plasmodium berghei [6]): Active
33 | 0.0005 | C[n+]1ccn(CCCCCCCCCCCCCCCCn2cc[n+](C)c2)c1.[I-].[I-] | 2.7 | 5400 | –
34 | 0.0021 | C[n+]1ccn(CCCCCCCCCCCCCCCCCCCCn2cc[n+](C)c2)c1.[I-].[I-] | 1.4 | 667 | –
35 | 4.7 | C[n+]1ccn(CCCCCCCCn2cc[n+](C)c2)c1.[I-].[I-] | – | 96 | –
36 | 0.56 | Cl.Cl.c1cn(CCCCCCCCCCCCCn2ccnc2)cn1 | 3 | 5.4 | –
37 | 0.0008 | CCC[n+]1ccn(CCCCCCCCCCCCn2cc[n+](CCC)c2)c1.[I-].[I-] | 78 | 97500 | –
38 | 2.6 | C[n+]1ccn(CCCCCCn2cc[n+](C)c2)c1.[I-].[I-] | – | 56 | –
39 | 0.65 | c1cn(CCCCCCCCCCCCCCCCn2ccnc2)cn1 | 1.3 | 2 | –
40 | 0.93 | Cl.Cl.c1cn(CCCCCCCCCCCCCCCn2ccnc2)cn1 | 2.8 | 3 | –
